Only some compounds are listed: those with a hit (about 9.6% of all), similar ones and a draw of the others.
PMI act hi M6P = increases human PMI activity with near-saturating mannose 6-phosphate | coupled PMI enzyme assay, resazurin fluorescence, 20 min; hits give high values; 1 = untreated enzyme, 0 = substrate-free blank | activation factor at 20 µM | actives 0.34% (n = 190,000);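 active = activation factor of 2 or more at 20 µM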
Target sequence (P34949 whole entry, looked up): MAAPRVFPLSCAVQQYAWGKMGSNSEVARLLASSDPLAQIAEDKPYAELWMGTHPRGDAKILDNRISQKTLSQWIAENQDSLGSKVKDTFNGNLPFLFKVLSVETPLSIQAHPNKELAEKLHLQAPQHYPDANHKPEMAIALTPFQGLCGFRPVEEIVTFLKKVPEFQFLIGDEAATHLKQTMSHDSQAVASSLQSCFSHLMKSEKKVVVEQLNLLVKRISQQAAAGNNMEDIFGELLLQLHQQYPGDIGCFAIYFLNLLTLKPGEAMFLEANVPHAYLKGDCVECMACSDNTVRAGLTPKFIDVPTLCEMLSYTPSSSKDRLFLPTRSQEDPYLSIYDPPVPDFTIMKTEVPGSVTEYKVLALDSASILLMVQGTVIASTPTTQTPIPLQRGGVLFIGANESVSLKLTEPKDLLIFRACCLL
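Test system: human PMI in coupled enzyme assay; Input: PMI at 15 ng/mL final; Medium: HEPES buffer, pH 7.4; Schedule: 20 min incubation at room temperature; Technique: resorufin fluorescence at Ex 544/Em 590 nm; Compound: 20 µM single dose; Probe or stimulus: Near-saturating mannose-6-phosphate, 1.0 mM.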
HCT116 bCat-KO = beta-catenin-lacking colon tumor cell growth suppression. HCT116 beta-catenin knockout viability, CellTiter-Glo, 60 h; hits give low values. viability, % at 10 µM. actives 1.5% (n = 140,000). AID 818;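 active = viability at or under a set limit, the compound median less 4 SD, cut at about 6% in these data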;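 note: 0% = Hyamine 1622 control at 20 µM and 100% = untreated cell control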
Lmaj promast = Leishmania major promastigote growth inhibition. Leishmania major promastigotes, resazurin fluorescence viability. AID 1063. actives 9% (n = 200,000). inhibition, % at 10 µM; in the data active = inhibition above about 50%;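 note: promastigotes grown with compound for 44 hours at 28 °C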
PMI act = phosphomannose isomerase (human) activation. purified human PMI, coupled resazurin fluorescence, 20 min; hits give high values; 1 = vehicle control, 0 substrate-free wells. activation factor at 20 µM. P34949. AID 1214. actives 0.005% (n = 190,000);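 active = activation factor of 2 or more at 20 µM, relative to plate controls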
HCT116 PTEN-null = PTEN-deleted cell growth suppression | HCT116 PTEN-null viability, CellTiter-Glo, 60 h; hits give low values | viability, % at 10 µM | actives 1.2% (n = 140,000) | AID 827;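 active = viability at or below a set limit, 4 SD under the median of all tested compounds, cut at about 3.7% in these data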;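 note: PTEN knockout HCT116 line with beta catenin targeted HCT116 as companion control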
Starred values were filed as active, the others as inactive.

For O=C(CSC1c2ccccc2-c2ccccc21)N/N=C/c1ccccc1O the results were PMI act hi M6P 1.1, HCT116 bCat-KO 9.3, Lmaj promast 99.9*, PMI act 1 and HCT116 PTEN-null 12.3.
`CCN(CC)C1=NC(=[N+](CC)CC)c2ccccc21` gave PMI act hi M6P 1.1, HCT116 bCat-KO 7.5, Lmaj promast 99.9*, PMI act 1.1 and HCT116 PTEN-null 7.7.
CN1CCN(S(=O)(=O)c2cnc(Cl)c(Br)c2)CC1 was read as PMI act hi M6P 0.9, HCT116 bCat-KO 57.1, Lmaj promast -3.8, PMI act 0.8 and HCT116 PTEN-null 61.1.
`NC(=O)Nc1ccc(C(=O)OCC(=O)Nc2ccc(Cl)cc2C(=O)c2ccccc2)cc1` gave PMI act hi M6P 1, HCT116 bCat-KO 89.8, Lmaj promast -3.0, PMI act 1 and HCT116 PTEN-null 88.8.
Screening CC(NCc1ccc(Cl)cc1)C(O)c1ccccc1 (stereo unspecified) returned PMI act hi M6P 1, HCT116 bCat-KO 89.6, Lmaj promast 87.0*, PMI act 1 and HCT116 PTEN-null 88.7.
COCCNC(=O)c1c(N)n(Cc2ccco2)c2nc3ccccc3nc12 was read as PMI act hi M6P 0.9, HCT116 bCat-KO 80.2, Lmaj promast 54.9*, PMI act 1 and HCT116 PTEN-null 83.9.
`O=C(COc1ccccc1)N1CCN(Cc2c[nH]c3ccccc23)CC1` gave PMI act hi M6P 1, HCT116 bCat-KO 79.8, Lmaj promast -5.6, PMI act 1 and HCT116 PTEN-null 74.0.
For Cn1cnc([N+](=O)[O-])c1Sc1ccc([N+](=O)[O-])cc1 the results were PMI act hi M6P 2*, Lmaj promast 83.8* and PMI act 1.4.
`O=C1NC(=O)C(=Cc2ccc(OCC(=O)N3CCOCC3)cc2)C(=O)N1` gave PMI act hi M6P 1, HCT116 bCat-KO 97.6, Lmaj promast 54.1*, PMI act 1 and HCT116 PTEN-null 96.2.
Screening O=C(COc1ccc2ccccc2c1)N1CCN(C2CCN(Cc3ccccc3)CC2)CC1 returned PMI act hi M6P 0.8, HCT116 bCat-KO 31.0, Lmaj promast 92.2*, PMI act 0.8 and HCT116 PTEN-null 42.7.
For CCOP(=O)(OCC)C(NC(=O)CN1C(=O)c2ccccc2S1(=O)=O)C(Cl)(Cl)Cl (stereo unspecified) the results were PMI act hi M6P 1.2, HCT116 bCat-KO 98.2, Lmaj promast -5.0, PMI act 1.2 and HCT116 PTEN-null 94.9.
`O=C(CSC1c2ccccc2-c2ccccc21)N/N=C/c1ccc(C(=O)O)cc1` gave PMI act hi M6P 1.1, Lmaj promast -2.2 and PMI act 1.1.
For CC1CN(O)C2CCc3c(no[n+]3[O-])C12O (stereo unspecified) the results were PMI act hi M6P 1.3, HCT116 bCat-KO 92.7, Lmaj promast -7.6, PMI act 1.1 and HCT116 PTEN-null 94.8.
`COc1ccc(-c2[nH]ncc2CNC(C)Cc2cccc(C)n2)cc1F` (stereo unspecified) gave PMI act hi M6P 1.1, Lmaj promast 1.2 and PMI act 1.
`CC(=O)c1c(C)n(CCCOC(C)C)c2ccc(O)cc12` gave PMI act hi M6P 0.9, HCT116 bCat-KO 90.2, Lmaj promast 4.6, PMI act 0.9 and HCT116 PTEN-null 93.0.
Screening CN(C(=O)c1ccc(Cl)nc1)C1(c2ccccc2Cl)CCCCC1=O (stereo unspecified) returned PMI act hi M6P 1.1, Lmaj promast 0.1 and PMI act 1.1.
Screening CC(=O)N1N=C2C3CCN(CC3)C2C1c1ccccc1 (stereo unspecified) returned PMI act hi M6P 1.1, HCT116 bCat-KO 91.7, Lmaj promast 4.5, PMI act 1 and HCT116 PTEN-null 90.8.
`O=C(COc1ccc2ccccc2c1)N1CCN(CC2CC3C=CC2C3)CC1` (stereo unspecified) gave PMI act hi M6P 0.9, HCT116 bCat-KO 100.6, Lmaj promast 57.6*, PMI act 0.8 and HCT116 PTEN-null 90.0.
Screening COc1cc(/C=N/NC(=O)Cn2c([N+](=O)[O-])cnc2C)ccc1OC(=O)N(C)C returned PMI act hi M6P 0.9, HCT116 bCat-KO 98.5, Lmaj promast -4.3, PMI act 0.9 and HCT116 PTEN-null 109.6.
For CCc1c(C(=O)NN2C(=O)C3C4CCC(O4)C3C2=O)csc1C (stereo unspecified) the results were PMI act hi M6P 1, HCT116 bCat-KO 83.1, Lmaj promast -2.9, PMI act 1 and HCT116 PTEN-null 95.0.
CCOCCCNC(=O)C1c2cc(OC)c(OC)cc2C(=O)N2CCCCC12 (stereo unspecified) was read as PMI act hi M6P 1, HCT116 bCat-KO 89.3, Lmaj promast -2.9, PMI act 0.9 and HCT116 PTEN-null 90.6.
